SF-1 act = SF-1 (human) activation; 1.9% of 65,000 active; AID 522; activation, % at 10 µM; Q13285; CHO-K1 Gal4-SF-1 LBD luciferase reporter; % increase over DMSO SF-1-specific signal;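 active means activation above the mean activation of all tested compounds plus 3 SD, cut at about 50% in these data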
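System: CHO-K1 cells with Gal4–hSF-1 LBD chimera plus Gal4-driven luciferase; quantity: 4,000 CHO-K1 cells per well; compound: one dose, 10 µM compound, 1% DMSO; times: 20 h compound treatment, 37 °C; measured by: SteadyLite luciferase luminescence; read-out: percent activation versus DMSO; benchmarks: DMSO and mock-transfected background; replicates: one test per compound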
RORa activator = activators of human nuclear receptor RORA; P35398; 1.5% of 65,000 active; activation, % at 10 µM; CHO-K1 Gal4-RORA LBD luciferase reporter, luminescence; percent increase over mock-subtracted basal signal;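 active means activation above the mean of all tested compounds plus 3 SD, cut at about 49% in these data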;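 further: 0% = DMSO-treated RORA cells and 100% = added signal equal to DMSO minus mock-transfected cells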
Target sequence (P35398 whole entry, looked up, the tested form may be a part): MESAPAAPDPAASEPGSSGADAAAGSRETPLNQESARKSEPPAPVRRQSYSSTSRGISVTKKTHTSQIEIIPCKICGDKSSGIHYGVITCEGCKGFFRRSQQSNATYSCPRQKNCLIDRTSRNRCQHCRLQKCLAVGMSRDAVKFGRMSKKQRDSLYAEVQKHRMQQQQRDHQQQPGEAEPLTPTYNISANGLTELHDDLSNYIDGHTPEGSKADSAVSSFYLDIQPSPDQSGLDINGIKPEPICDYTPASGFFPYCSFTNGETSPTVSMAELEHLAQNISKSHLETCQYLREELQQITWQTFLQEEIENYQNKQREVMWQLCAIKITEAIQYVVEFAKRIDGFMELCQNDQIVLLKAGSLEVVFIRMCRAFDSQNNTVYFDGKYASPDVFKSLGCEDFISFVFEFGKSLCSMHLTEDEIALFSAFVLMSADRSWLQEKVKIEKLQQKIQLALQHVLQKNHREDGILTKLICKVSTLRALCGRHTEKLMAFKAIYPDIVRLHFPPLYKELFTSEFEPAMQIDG
MT1-MMP txn act = MT1-MMP promoter transcription activation | activation factor at 10 µM | AID 750 | 0.16% of 86,000 active | HT1080 MT1-MMP promoter luciferase reporter, luminescence, overnight; hits give high values;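 active means activation factor of at least 2 for MT1-MMP transcription at 10 µM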
M1 antagonist = blocks the rat M1 muscarinic receptor response to acetylcholine; P08482; CHO-M1 cells, Fluo-4 calcium, ACh EC80 antagonist mode; hits give low values; B-score at 10 µM; 3.4% of 64,000 active;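 active means calcium fluorescence response, raw or row-and-column corrected B-score, differing from the plate sample mean either way at a set confidence level, mostly lower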
M1 agonist = agonists of M1 muscarinic receptor | CHO-M1 cells, Fluo-4 calcium fluorescence, agonist mode; hits give high values | B-score at 10 µM | 3% of 64,000 active | AID 626;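 active means fluorescence rise, raw or as B-score row- and column-corrected plate score, outside the 99.7% band of its plate's samples, either direction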
M1 agonist conf = rat M1 muscarinic agonism, confirmation; shares compounds with M1 agonist; CHO-M1 cells, Fluo-4 calcium fluorescence, agonist mode; actives lie on both sides; fluorescence change (max-min) at 10 µM; 19% of 1,700 active;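 active means fluorescence change differs from the solvent-only DMSO control mean at a set confidence level in both duplicate runs; inconclusive means differs from solvent-only control mean in just one of two runs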;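 further: an EC20 dose of acetylcholine follows compound addition during the same imaging run; raw fluorescence intensity difference in instrument units with no normalization to controls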
M4 agonist ctr = counter-screen for M1 agonists: activity at rat M4 receptor. 9% of 1,700 active. fluorescence change (max-min) at 10 µM. CHO M4/Gqi5 cells, Fluo-4 calcium fluorescence, agonist mode; actives lie on both sides. shares compounds with M1 agonist. AID 1741;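 active means fluorescence change differing from the plate's solvent-only control wells at 99.7% confidence in both duplicates, whether higher or lower; inconclusive means differs from solvent controls in only one of two duplicates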
M1 antag conf = M1 muscarinic receptor (rat) antagonism, confirmed. calcium response (max-min fluorescence) at 10 µM. AID 677. shares compounds with M1 antagonist. CHO-M1 cells, Fluo-4 calcium, ACh EC80 antagonism; hits give low values. 43% of 1,700 active;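 active means calcium response below the same-plate mean of wells given acetylcholine alone at its 80%-effect dose, minus 3 SD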;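 further: raw fluorescence intensity difference in arbitrary instrument units and not normalized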
mGluR4 antag = acts on human mGluR4 in M1 antagonist selectivity test; shares compounds with M1 antagonist; CHO-mGluR4 calcium flux, Fluo-4 fluorescence, glutamate EC80; hits give low values; fluorescence response (max-min) at 10 µM; 0.9% of 1,700 active; AID 678;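 active means fluorescence response below the plate's average for near-maximal glutamate wells, less 3 SD of those wells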;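 further: raw unnormalized fluorescence span taken in the window right after glutamate addition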
An asterisk follows results filed as active; u = inconclusive; x = no result given. Only some compounds are listed: those with a hit (about 6.3% of all), similar ones and a draw of the others.

SMILES	SF-1 act	RORa activator	MT1-MMP txn act	M1 antagonist	M1 agonist	M1 agonist conf	M4 agonist ctr	others
CC(C)COC(=O)C(C#N)c1nc2ccccc2nc1N1CCN(Cc2ccccc2)CC1 (configuration not stated)	-17	14	1	-1.3*	-2.3*	8.3	-8.4	M1 antag conf=631;mGluR4 antag=178
CCOC(=O)c1ccc(NC(=O)N2CCN(CCc3ccccc3)CC2)cc1	3	-1	1.1	-2.2*	-2.4*	-1.7	-23	M1 antag conf=459;mGluR4 antag=192
CCc1nnc(NC(=O)c2ccc(N3C(=O)CCC3=O)cc2)s1	42	20	1.2	-3.1*	-2.5*	u	0.15	M1 antag conf=694;mGluR4 antag=199
COc1ccccc1N1CCN(C(=O)Cc2cccs2)CC1	-18	-12	1.1	-1.9*	-0.43	x	x	M1 antag conf=544;mGluR4 antag=200
c1cncc(-c2nc(NCc3ccco3)c3ccccc3n2)c1	0	6	1.3	-2.7*	1.4	x	x	M1 antag conf=498*;mGluR4 antag=228
CCC(CC)C(=O)Nc1c2c(nn1-c1ccc(OC)cc1)CS(=O)C2 (configuration not stated)	2	-11	1.2	-3.3*	-2.4*	u	-36	M1 antag conf=675;mGluR4 antag=175
CCc1ccc(NC(=O)N(C2CCC(C)CC2)C2CCN(C(C)=O)CC2)cc1 (configuration not stated)	14	0	1.2	0.43	0.036	x	x
NCCCCCc1nnc(SCc2cccc(Cl)c2)o1	-16	-15	0.8	-5.2*	-0.35	x	x	M1 antag conf=415*;mGluR4 antag=282
O=C(CSc1ncccc1-c1nc2ccccc2[nH]1)NCc1ccco1	-7	-2	1	0.32	-0.81	x	x
CCN(CC)CCOC(=O)c1ccc(NC(=O)COc2cc(=O)n(CC)c3ccccc23)cc1	-19	0	1.1	-3.4*	1.2	x	x	M1 antag conf=576*;mGluR4 antag=184
O=C(Nc1nnc(CCN2CCOCC2)s1)C1CCCCC1	-3	-8	1.3	0.024	-0.0075	x	x
CCCCn1c(Cc2ccccc2)nnc1SCC(=O)Nc1cc(C)on1	x	x	1.2	x	x	x	x
CCOC(=O)C1=C2SCCN2C(=O)C(C#N)C1(C)C (configuration not stated)	4	14	1	-0.19	3.5*	-16	-14
CCC(Sc1nnc(-c2ccc(C)c(Cl)c2)n1CC)C(=O)Nc1nccs1 (configuration not stated)	18	-1	0.9	-0.099	5.2*	-13	-55
CCCCNC(=O)C1CCCN1C(=O)NC1CCCCC1 (configuration not stated)	x	x	1.3	x	x	x	x
O=C(Nc1cccc(S(=O)(=O)c2cccc(NC(=O)C3CC3)c2)c1)C1CC1	-15	1	1	0.56	2.8*	-9.3	-14
COc1ccc(-n2nnnc2SCC(=O)c2ccc(O)c(O)c2)cc1	-23	-15	1.1	-0.0092	11*	-7.3	-54
Cc1cc(NC(=O)CCC(=O)N(c2ccccc2)C(C(=O)NC2CCCCC2)c2cccs2)no1 (configuration not stated)	x	x	1.1	x	x	x	x
COCc1cc(C)nc(SCC(=O)Nc2cccc3cccnc23)c1C#N	7	13	1.1	-3.9*	0.42	x	x	M1 antag conf=643;mGluR4 antag=215
CCOc1ccccc1NC(=O)CC1Nc2cc(C)c(C)cc2NC1=O (configuration not stated)	2	10	1.1	-2.6*	-2.3*	-10	-41	M1 antag conf=597;mGluR4 antag=232
Cc1ccc(S(=O)(=O)Nc2ccc3nc(-c4cccn4C)[nH]c3c2)cc1	10	-6	1.3	-0.15	0.73	x	x
COc1ccc(C2=CC(c3ccc(Cl)cc3)n3cnnc3N2)cc1OC (configuration not stated)	-8	6	1.3	-0.38	6.8*	223*	190*
CSc1nc2ccccc2n1C(=O)NC1CCCCC1	9	-4	1.2	-4.3*	-0.019	x	x	M1 antag conf=581;mGluR4 antag=200
O=S(=O)(c1ccc(Br)s1)n1cccn1	0	3	1.2	0.69	0.0029	x	x
CCN(CC(=O)N1CCc2ccccc2C1)S(=O)(=O)c1ccc2ccccc2c1	x	x	1	x	x	x	x
SMILES	SF-1 act	RORa activator	MT1-MMP txn act	M1 antagonist	M1 agonist	M1 agonist conf	M4 agonist ctr	others
CCc1ccccc1NC(=O)c1cc(C2CC2)on1	8	-8	1.2	-0.25	-0.0049	x	x
O=C(COC(=O)c1ccccn1)Nc1nccs1	-17	-9	1	-0.41	-1.4	x	x
O=C(NCc1ccco1)c1cccc2ccccc12	-23	-17	1	0.84	11*	-16	-41
COc1cccc2cc(-c3nnc(SCC(=O)Nc4nc(C)cs4)n3C)oc12	-5	26	1.1	0.39	3.9*	u	-60
COc1ccc(NC(=O)Cc2nn(C)c(=O)c3ccccc23)c2ncccc12	-9	-19	1.2	-0.16	-0.0044	x	x
CC(=O)N1CCc2cc(S(=O)(=O)NC(CC(C)C)C(=O)N3CCn4c3nc3ccccc34)ccc21 (configuration not stated)	14	-21	1	1.2	-0.29	x	x
COC(=O)c1cccc(NC(=O)CSc2nnc(COc3ccc(C#N)cc3)n2-c2ccccc2)c1	-2	-8	1.1	-0.11	3.6*	u	-49
CCN1CCN(c2nc3c(c(=O)n(C)c(=O)n3C)n2CCSc2ncccn2)CC1	4	-14	1.1	-0.42	-0.2	x	x
C=CCn1c(COc2ccccc2)nnc1SCC(=O)C(C)(C)C	13	14	1.2	0.4	0.067	x	x
O=c1[nH]c(CN2CCN(C/C=C/c3ccccc3)CC2)nc2cc(Cl)ccc12	-1	-8	1.1	-0.43	-0.54	x	x
CCn1c(CNc2cccc(Cl)c2)nnc1SCC(=O)OC1CCCCC1	1	-11	1.1	-0.36	-0.35	x	x
CCn1cc(C(=O)Nc2ccc3c(c2)OCCO3)c2cc(OC)c(OC)cc2c1=O	6	9	1.2	-0.0093	4.1*	u	-47
Cc1ccccc1C(=O)c1ccc2c(c1)n(C)c(=O)n2C	-1	-15	1	0.39	0.0021	x	x
CCOc1ccc(C2=CS/C(=C(\C#N)c3nnc4n3CCCCC4)N2CC)cc1	-2	12	0.9	-0.056	3.8*	-18	-38
CN1CCN(CC(=O)N2c3ccccc3C(=O)Nc3cccnc32)CC1	-11	-27	1.1	x	x	x	x	mGluR4 antag=209
